E-sel inducer = E-selectin induction in HUVECs, primary screen, imaging, HUVEC, immunofluorescence imaging, single point | activation, % at 7.58 µM | normalized: neutral wells 0, TNF-alpha wells 100 | actives 0.37% (n = 260,000);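 active = mean E-selectin-positive cell signal at least 10% of the positive control, reached in at least 60% of replicates, without over 20% cell loss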
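System: HUVEC, human umbilical vein endothelial cells; quantity: 3,000 cells/well; buffer or medium: EGM-2 medium, gelatin-coated wells; dosing: single-point compound dose; detection: immunofluorescence imaging; evaluation: % PE-positive cells; benchmarks: TNF-alpha, DMSO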
MLL AF4-AF9 inh = inhibitors of AF4 peptide binding to AF9, primary screen, biochemical, AlphaScreen, biotin-AF4 peptide, FLAG-AF9, single point. actives 0.47% (n = 350,000). AID 651704, 2012. inhibition, % at 10 µM;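 active = every replicate reaching a set inhibition limit, whatever the replicate mean, cut at about 25% in these data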;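 note: 0% = plate neutral control median and 100% = total signal loss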
rRNA inh HTS = reduced GFP signal of wild-type E. coli, primary screen, bacterial rRNA inhibitor project, GFP/RFP fluorescence, OD600, single point | E. coli WT GFP vs humanized-ribosome RFP mutants, 24 h; hits give low values; DMSO median 0, no signal -100 | GFP signal change (wild-type ribosome), % (no concentration beside the values) | actives 1.6% (n = 350,000);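 active = significant combined selectivity score with lowered wild-type GFP, culture density cut under 30%, mutant RFP and density less affected; inactive = any of these conditions unmet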
S100A4 MyoIIA = inhibitors of S100A4-myosin IIA peptide binding, primary screen, biochemical, fluorescence polarization, TAMRA-MyoIIA peptide; Protein S100-A4 (Homo sapiens), P26447; inhibition, % at 10.7 µM; actives 0.14% (n = 360,000);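 active = mean inhibition of at least 70% across replicates, with every replicate also reaching that level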
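Material: S100A4 monomer protein / Buffer or medium: 50 mM HEPES pH 7.2, 10 mM CaCl2, 100 mM KCl / Times: 5 min incubation before reading / Benchmarks: neutral control DMSO, positive control TFP / Reagent: labelled myosin peptide probe, 5 nM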
ERAP1 inh = human ERAP1 aminopeptidase inhibitors, primary screen, biochemical, single point, plate reader; Endoplasmic reticulum aminopeptidase 1 (Homo sapiens), Q9NZ08; recombinant ERAP1, Leu-AMC fluorescence, 60 min; inhibition, % at 10.7 µM; actives 0.15% (n = 340,000);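 active = mean replicate inhibition of at least 30%, or all replicates individually reaching that 30% level; inactive = mean below 30% and not every replicate reaching it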;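 note: 0% = neutral control wells and 100% = L-leucinethiol positive control wells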
SIRT5 block = SIRT5 desuccinylase inhibitors, primary screen, biochemical, fluorescence imaging, single point, set 5; NAD-dependent protein deacylase sirtuin-5, mitochondrial (Homo sapiens), Q9NXA8; Purified SirT5, succinyl-peptide AMC, trypsin-coupled fluorescence; inhibition, % at 15 µM; actives 1.1% (n = 330,000); in the data active = inhibition above about 15%
* hit, by the source's call; · = not tested or not shown. This is a sample that favours compounds with a hit; in the whole collection about 3.4% have one here.

SMILES | E-sel inducer | MLL AF4-AF9 inh | rRNA inh HTS | S100A4 MyoIIA | ERAP1 inh | SIRT5 block
COc1ccccc1/C=N\NC(=O)c1ccc(COc2ccc(C)c(C)c2)o1 | 48* | -1 | 10 | -11 | · | ·
CC1CN(C(=O)Nc2ccc(Br)cc2Cl)CC(C)O1 (centres undefined) | · | -3 | 5 | 1 | 3 | 67*
Cc1ccc([C@@H]2CC=C(C(=O)O)[C@H](c3ccc(F)cc3)N2S(=O)(=O)c2ccc(C)cc2)cc1 | · | -2 | -9 | -1 | -3 | ·
COc1ccccc1N1CCN(C(=O)c2oc3ccc(F)cc3c2C)CC1 | · | -20 | -36* | 23 | -1 | 3
NCC[C@H]1CC[C@@H](NC(=O)C2CC2)[C@H](CO)O1 | 0 | -7 | 2 | 7 | 0 | -1
O=C(NCC(c1ccco1)N1CCOCC1)c1c(F)cccc1F (centres undefined) | · | 0 | 12 | 2 | 1 | 17*
CC1CN(c2cc(=O)n(-c3ccccc3)c(=O)[nH]2)CC(C)O1 (centres undefined) | · | -2 | 2 | -1 | 3 | 0
CCc1cc(C(=O)c2ccc(OC)cc2)c(NC(=O)CC(C)(C)CC(=O)O)s1 | 0 | · | -28* | -3 | 9 | 3
CC(C)C[C@@H](C)C(=O)N(Cc1ccccc1)c1ccccc1 | 0 | -2 | -35* | -4 | 0 | 0
O=C(NC(=S)Nc1ccc(Br)c(Cl)c1)C1CC1 | · | -1 | -27* | 7 | 4 | 0
CNC[C@@H]1Oc2ccc(NC(=O)Nc3cccc4ccccc34)cc2C(=O)N([C@H](C)CO)C[C@@H]1C | · | 3 | -1 | 137* | 0 | 5
Cc1nn(CCS(=O)(=O)c2ccc(Cl)cc2)c(C)c1Br | 78* | -2 | 5 | -2 | · | ·
COC(=O)c1ccc(CN2CCCC(CNC(=O)Cc3ccc(OC)cc3)C2)cc1 (centres undefined) | · | 2 | 5 | -8 | -1 | 0
Cc1ccc(S(=O)(=O)N2[C@@H](c3ccc(C(C)(C)C)cc3)C(C(=O)O)=CC[C@H]2c2ccc(C(C)C)cc2)cc1 | 0 | 2 | 1 | 1 | · | 28*
O=C(C[C@H]1C[C@H]2c3cc(NC(=O)C4CCC4)ccc3O[C@H]2[C@H](CO)O1)NCCN1CCCCC1 | 0 | 0 | 5 | 12 | 1 | 35*
N#C/C(=C\Nc1ccccc1SC(F)(F)F)c1nc(-c2ccc(F)cc2)cs1 | · | -1 | 9 | 4 | 2 | 19*
C[C@H](O)C#Cc1ccc([C@H]2[C@H]3CN(CC4CC4)CCCCN3[C@H]2CO)cc1 | 0 | 4 | 5 | -9 | -1 | 16*
O=C(O)c1ccccc1C=NNc1ccc([N+](=O)[O-])cn1 | 8 | -1 | 3 | 3 | 0 | 1
Cc1noc(C)c1NC(=O)N(C)C[C@@H]1Oc2ccc(NS(C)(=O)=O)cc2C(=O)N([C@H](C)CO)C[C@H]1C | · | -2 | -3 | 5 | -3 | 2
Cc1noc(C)c1S(=O)(=O)N(C)C[C@@H]1Oc2ccc(NC(=O)Nc3ccc(F)cc3)cc2CC(=O)N([C@@H](C)CO)C[C@@H]1C | 51* | -6 | -2 | 5 | 4 | 6
O=C(CCN1C(=O)/C(=C/c2ccco2)SC1=S)Nc1ccc(O)cc1C(=O)O | 0 | -5 | 7 | -30 | 6 | 48*
CN(C)c1ccc(/C=N/N2CCN(Cc3ccccc3Cl)CC2)cc1 | · | 31* | 3 | 2 | -1 | 2
C[C@@H]1CN([C@H](C)CO)C(=O)c2cc(NS(=O)(=O)c3cn(C)cn3)ccc2O[C@@H](C)CCCCO[C@H]1CN(C)CC1CCCCC1 | 2 | -6 | 4 | -5 | -2 | -11
C[C@@H]1CN([C@@H](C)CO)C(=O)c2cccc(NC(=O)C3CCCCC3)c2O[C@@H]1CN(C)Cc1ccccc1 | 0 | 1 | 3 | -10 | 1 | -2
C[C@@H]1CCCCO[C@H](CN(C)S(=O)(=O)c2ccc(Cl)cc2)[C@@H](C)CN([C@H](C)CO)C(=O)c2cc(NC(=O)Nc3ccc(F)cc3)ccc2O1 | · | -4 | 2 | 3 | 0 | 16*
SMILES | E-sel inducer | MLL AF4-AF9 inh | rRNA inh HTS | S100A4 MyoIIA | ERAP1 inh | SIRT5 block
C[C@@H]1CN([C@@H](C)CO)C(=O)c2cc(NC(=O)Cc3ccccc3)ccc2O[C@@H]1CN(C)S(=O)(=O)c1ccc(Cl)cc1 | -14 | -3 | -1 | -4 | -1 | 12
COc1cc2nc(N(CCCN(C)C)C(=O)c3ccc(S(=O)(=O)N4CCc5ccccc54)cc3)sc2cc1OC | -1 | 9 | -4 | 0 | 1 | 3
Cc1cc([N+](=O)[O-])nn1CCCC(=O)NC(C)c1ccccc1 (centres undefined) | -1 | 5 | 1 | -4 | 1 | 38*
O=C(O)c1cc(N2N=C(C(F)(F)F)/C(=C/C=C/c3ccco3)C2=O)ccc1Cl | · | -9 | 13 | -7 | 33* | 63*
CN1C(=O)c2cc(NC(=O)C3CCOCC3)ccc2OC[C@@H]2O[C@H](CC(=O)O)CC[C@H]21 | 0 | -1 | 4 | 0 | -2 | -4
CC(C)c1nnc(NC(=O)C2CCN(C(=O)Nc3ccc(Cl)cc3)CC2)s1 | · | 0 | -23* | 4 | 0 | -4
S=C(NCc1ccco1)N1CCC(c2nc3ccccc3o2)CC1 | 60* | 0 | 14 | -4 | 1 | -3
C=CC(=O)N1C/C(=C/c2ccc(Cl)cc2)C(=O)/C(=C\c2ccc(Cl)cc2)C1 | -1 | 4 | -15 | 3 | 12 | 0
CS(=O)(=O)C1=NSC2=NC(=O)/C(=C\c3ccc(OS(=O)(=O)c4ccccc4)cc3)C(=N)N21 | 1 | 1 | -16 | 0 | -1 | 17*
CO[C@H]1CN(C)C(=O)c2ccc(NS(=O)(=O)c3ccc(C)cc3)cc2OC[C@@H](C)NC[C@H]1C | 0 | -2 | 2 | 1 | -2 | -4
C[C@H]1CCCCO[C@@H](CN(C)Cc2ccc(C(F)(F)F)cc2)[C@@H](C)CN([C@@H](C)CO)C(=O)c2cc(NS(=O)(=O)c3cccs3)ccc2O1 | 0 | 2 | 0 | 23 | -2 | 14
C[C@@H]1CN([C@H](C)CO)S(=O)(=O)c2ccc(C#Cc3cccc(F)c3)cc2O[C@@H]1CN(C)C(=O)NC1CCCCC1 | 0 | 0 | 0 | -7 | -3 | 17*
C[C@@H]1CN([C@@H](C)CO)C(=O)c2cc(NC(=O)Cn3cnnn3)ccc2O[C@@H]1CN(C)C(=O)NC1CCCCC1 | · | -3 | 5 | -10 | 9 | 2
O=C1c2ccccc2C(c2nnnn2-c2ccc3c(c2)OCCO3)N1CCc1ccc(O)cc1 (centres undefined) | 0 | 3 | -13 | -1 | · | 0
CC(C)NC(=O)Nc1ccc2c(c1)C(=O)N([C@@H](C)CO)C[C@H](C)[C@H](CN(C)Cc1ccc(Cl)c(Cl)c1)O2 | -3 | -1 | 4 | · | · | ·
COc1ccccc1NC(=O)/C(=C\c1cccnc1)NC(=O)c1ccccc1 | · | -2 | 1 | 1 | -3 | -2
COc1ccccc1CNC(=O)C[C@@H]1CC[C@@H]2[C@H](COC[C@H](O)CN2Cc2cccc(-c3ccncc3)c2)O1 | 0 | 1 | -4 | 2 | 1 | 0
C[C@@H]1CN([C@H](C)CO)C(=O)c2cccc(NS(=O)(=O)c3ccc(F)cc3)c2O[C@@H]1CN(C)Cc1ccc(-c2ccccc2)cc1 | 0 | 3 | -4 | 1 | 1 | 11

From PubChem BioAssay
